According to ChEMBL document CHEMBL4706506 (Eur J Med Chem, 2020):
Activity calls are given as the source filed them. No cut-off for these calls is given here.

Key:
HeLa = assay: Antiproliferative activity against human HeLa cells assessed as inhibition of cell proliferation measured after 48 hrs by CCK-8 assay; assay type: functional, cell-based
Method in brief: (§1)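 RPMI-1640 with 10% FBS, 37 °C, 5% CO2. Cells seeded at 1-3 × 10^4/well and exposed to 0.00098–64 μM (nine 4-fold steps) or 0.1% DMSO vehicle for 48 h. CCK-8 then added for 4 h; absorbance read at 450 nm. IC50 taken from dose–response curves; mean ± SD of three independent experiments.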

B16-F0 [1] = assay: Antiproliferative activity against mouse B16-F0 cells assessed as inhibition of cell proliferation measured after 48 hrs by CCK-8 assay; assay type: functional, cell-based; conditions: B16F0, 48 h; method in brief: as §1
MCF7 [2] = assay: Antiproliferative activity against human MCF7 cells assessed as inhibition of cell proliferation measured after 48 hrs by CCK-8 assay; assay type: functional, cell-based; conditions: MCF7, 48 h
HCT-116 = assay: Antiproliferative activity against human HCT-116 cells assessed as inhibition of cell proliferation measured after 48 hrs by CCK-8 assay; assay type: functional, cell-based; conditions: HCT-116, 48 h; method in brief: as §1
A549 = assay: Antiproliferative activity against human A549 cells assessed as inhibition of cell proliferation measured after 48 hrs by CCK-8 assay; assay type: functional, cell-based; conditions: A549, 48 h; method in brief: as §1
MCF7 [3] = assay: Induction of cell cycle arrest in human MCF7 cells assessed as accumulation of cells at G2/M phase measured after 48 hrs by FACS Calibur flow cytometry in relative to control; assay type: functional, cell-based
Method in brief: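 MCF-7 cells plated for 24 h, then exposed to compound (5 or 10 nM; DMSO control) for 48 h. Fixed in 70% ethanol at 4 °C for 12 h, then RNase A and propidium iodide staining for 30 min. DNA content measured by flow cytometry.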

[4] = Binding affinity to pig brain tubulin at 37 degree C without preincubation; assay type: tissue-based, Sus scrofa
Method in brief: (§2)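 Porcine brain tubulin purified by three assembly/disassembly cycles and phosphocellulose chromatography. Mixed with graded compound concentrations in PEM (100 mM PIPES, 1 mM EGTA, 1 mM MgCl2) with 1 mM GTP and 5% glycerol. Polymerization followed at 37 °C by light scattering at 340 nm; variants ran at 30 °C, or with 5 min preincubation before GTP addition. IC50 reported.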

[5] = Metabolic stability in human liver microsomes assessed as half life in presence of NADPH at 0.5 uM measured after 4 hrs by LC/MS method; assay type: ADME, Microsome
[6] = Inhibition of pig brain tubulin polymerization measured by light scattering based spectrophotometer method; assay type: tissue-based, Sus scrofa; method in brief: as §2
[7] = Binding affinity to pig brain tubulin at 30 degree C without preincubation; assay type: tissue-based, Sus scrofa; method in brief: as §2
[8] = Binding affinity to pig brain tubulin at 37 degree C preincubated for 5 mins; assay type: tissue-based, Sus scrofa; method in brief: as §2
[9] = Metabolic stability in mouse liver microsomes assessed as half life in presence of NADPH at 0.5 uM measured after 4 hrs by LC/MS method; assay type: ADME, Microsome
B16-F0 [10] = assay: Induction of microtubule destabilization in mouse B16-F0 cells assessed as short and wrapped structure at 160 nM measured after 6 hrs by DAPI staining based immunofluorescent assay relative to control; assay type: cell-based

Molecule `COc1cc(-c2ccnc3cc(-c4ccc(C(C)=O)cc4)nn23)cc(OC)c1OC` has an IC50 (HeLa) of 1810 nM, an IC50 (B16-F0 [1]) of 3930 nM and an IC50 (MCF7 [2]) of 5230 nM. It also gave an IC50 (HCT-116) of 4390 nM and an IC50 (A549) of 4100 nM.
Molecule `COc1ccc(-c2cc3nccc(-c4cc(OC)c(OC)c(OC)c4)n3n2)cc1N` has an IC50 (HeLa) of 283 nM, an IC50 (B16-F0 [1]) of 88 nM and an IC50 (MCF7 [2]) of 27 nM. It also gave an IC50 (HCT-116) of 251 nM and an IC50 (A549) of 138 nM.
With `COc1cc(-c2ccnc3cc(-c4ccc(N5CCOCC5)cc4)nn23)cc(OC)c1OC` the IC50 (HeLa) was > 10000 nM, the IC50 (B16-F0 [1]) was > 10000 nM and the IC50 (MCF7 [2]) was > 10000 nM. For the same molecule, the IC50 (HCT-116) was > 10000 nM and the IC50 (A549) was > 10000 nM.
`COc1cc(-c2ccnc3cc(-c4ccc5c(ccn5C)c4)nn23)cc(OC)c1OC` showed an IC50 (HeLa) of 19 nM, an IC50 (B16-F0 [1]) of 48 nM and an IC50 (MCF7 [2]) of 3 nM. For the same molecule, the Activity (MCF7 [3]) was “Active”, the IC50 [4] was 6700 nM and the half-life at 0.5 µM [5] was 20 min. The IC50 (HCT-116) was 39 nM, the IC50 (A549) was 15 nM and the IC50 [6] was 6700 nM. For the same molecule, the IC50 [7] was 6400 nM, the IC50 [8] was 5700 nM and the half-life at 0.5 µM [9] was 7 min.
In the case of `CCOC(=O)c1ccc(-c2cc3nccc(-c4cc(OC)c(OC)c(OC)c4)n3n2)cc1`, the IC50 (HeLa) is reported as > 10000 nM, the IC50 (B16-F0 [1]) is reported as > 10000 nM and the IC50 (MCF7 [2]) is reported as > 10000 nM. The IC50 (HCT-116) was > 10000 nM and the IC50 (A549) was > 10000 nM.
`COc1cc(-c2ccnc3cc(-c4c[nH]c5ccccc45)nn23)cc(OC)c1OC` gave an IC50 (HeLa) of 195 nM, an IC50 (B16-F0 [1]) of 40 nM and an IC50 (MCF7 [2]) of 85 nM. For the same molecule, the IC50 (HCT-116) was 35 nM and the IC50 (A549) was 29 nM.
Work on `COc1cc(-c2ccnc3cc(-c4cn(C(=O)OC(C)(C)C)c5ccccc45)nn23)cc(OC)c1OC` yielded an IC50 (HeLa) of 3770 nM, an IC50 (B16-F0 [1]) of 3070 nM and an IC50 (MCF7 [2]) of 268 nM. It also gave an IC50 (HCT-116) of 5720 nM and an IC50 (A549) of 2060 nM.
Work on `COc1cc(-c2ccnc3cc(-c4cccc(C)c4)nn23)cc(OC)c1OC` yielded an IC50 (HeLa) of 4230 nM, an IC50 (B16-F0 [1]) of 2220 nM and an IC50 (MCF7 [2]) of 1080 nM. It also gave an IC50 (HCT-116) of 6150 nM and an IC50 (A549) of 5730 nM.
With `COc1ccc(-c2cc3nccc(-c4cc(OC)c(OC)c(OC)c4)n3n2)cc1F` the IC50 (HeLa) was 236 nM, the IC50 (B16-F0 [1]) was 3950 nM and the IC50 (MCF7 [2]) was 183 nM. The IC50 (HCT-116) was 2840 nM and the IC50 (A549) was 545 nM.
In the case of `COc1cc(-c2ccnc3cc(-c4ccc(C(C)(C)C)cc4)nn23)cc(OC)c1OC`, the IC50 (HeLa) is reported as > 10000 nM, the IC50 (B16-F0 [1]) is reported as > 10000 nM and the IC50 (MCF7 [2]) is reported as > 10000 nM. For the same molecule, the IC50 (HCT-116) was > 10000 nM and the IC50 (A549) was > 10000 nM.
With `COc1cc(-c2ccnc3cc(-c4ccccc4)nn23)cc(OC)c1OC` the IC50 (HeLa) was 458 nM, the IC50 (B16-F0 [1]) was 4730 nM and the IC50 (MCF7 [2]) was 254 nM. For the same molecule, the IC50 (HCT-116) was 3880 nM and the IC50 (A549) was 208 nM.
For `COc1cc(-c2ccnc3cc(-c4cn(CO)c5ccccc45)nn23)cc(OC)c1OC`, the IC50 (HeLa) was 103 nM, the IC50 (B16-F0 [1]) was 93 nM and the IC50 (MCF7 [2]) was 19 nM. For the same molecule, the IC50 (HCT-116) was 128 nM and the IC50 (A549) was 167 nM.
`COc1cc2c(c(OC)c1OC)-c1ccc(OC)c(=O)cc1[C@@H](NC(C)=O)CC2` [COLCHICINE] showed an IC50 (HeLa) of 81 nM, an IC50 (B16-F0 [1]) of 87 nM and an IC50 (MCF7 [2]) of 18 nM. For the same molecule, the Activity (B16-F0 [10]) was “Active”, the IC50 (HCT-116) was 42 nM and the IC50 (A549) was 107 nM.
`COc1ccc(-c2cc3nccc(-c4cc(OC)c(OC)c(OC)c4)n3n2)cc1` gave an IC50 (HeLa) of 373 nM, an IC50 (B16-F0 [1]) of 1400 nM and an IC50 (MCF7 [2]) of 125 nM. For the same molecule, the IC50 (HCT-116) was 404 nM and the IC50 (A549) was 376 nM.
With `COc1cc(-c2ccnc3cc(-c4ccc(CO)cc4)nn23)cc(OC)c1OC` the IC50 (HeLa) was 456 nM, the IC50 (B16-F0 [1]) was 1090 nM and the IC50 (MCF7 [2]) was 1070 nM. For the same molecule, the IC50 (HCT-116) was 861 nM and the IC50 (A549) was 1100 nM.
In the case of `C=Cc1ccc(-c2cc3nccc(-c4cc(OC)c(OC)c(OC)c4)n3n2)cc1`, the IC50 (HeLa) is reported as 882 nM, the IC50 (B16-F0 [1]) is reported as 788 nM and the IC50 (MCF7 [2]) is reported as 193 nM. It also gave an IC50 (HCT-116) of 1060 nM and an IC50 (A549) of 1030 nM.
In the case of `COc1ccc(-c2cc3nccc(-c4cc(OC)c(OC)c(OC)c4)n3n2)cc1[N+](=O)[O-]`, the IC50 (HeLa) is reported as > 10000 nM, the IC50 (B16-F0 [1]) is reported as > 10000 nM and the IC50 (MCF7 [2]) is reported as > 10000 nM. The IC50 (HCT-116) was > 10000 nM and the IC50 (A549) was > 10000 nM.
For `COc1cc(-c2ccnc3cc(-c4ccc(F)cc4)nn23)cc(OC)c1OC`, the IC50 (HeLa) was 5840 nM, the IC50 (B16-F0 [1]) was 4540 nM and the IC50 (MCF7 [2]) was 1280 nM. For the same molecule, the IC50 (HCT-116) was 5030 nM and the IC50 (A549) was 3800 nM.
